≈ marks a conversion by molar mass, not a printed value.
system: Fusarium verticillioides; assay: Antifungal activity against Fusarium moniliforme at 20 ug after 48 hrs by cup diffusion method; type: functional; details: read-out: IZ
Outline: (§1)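 Cup diffusion on 9 cm plates seeded with 1 × 10⁶ cfu of fungi, with spores adjusted to at least 1 × 10⁶ cfu/ml in potato dextrose broth. Compound in DMF was placed in 5 mm agar cups and left 1 h to diffuse. Plates were incubated at 28 °C for 48 h and the inhibition zone read in mm. DMF was the negative control.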

| Compound | zone of inhibition at 20 µg/disc [mm] |
| --- | --- |
| CCOC(=O)C1CCC(c2ccc(OC)c(OC)c2)=NO1 (stereo not given) | 11.7 |
| COc1ccc(C2=NOC(C#N)CC2)cc1 (stereo not given) | 13.4 |
| COc1ccc(C2=NOC(Cc3ccc4c(c3)OCO4)CC2)cc1 (stereo not given) | 12.8 |
| Cc1ccc(C2=NOC(CCl)CC2)cc1 (stereo not given) | 17.7 |
| COc1ccc(C2=NOC(CO)CC2)cc1OC (stereo not given) | 10.8 |

system: Fusarium oxysporum; assay: Antifungal activity against Fusarium oxysporum at 20 ug after 48 hrs by cup diffusion method; type: functional; details: read-out: IZ; outline: as §1

| Compound | zone of inhibition at 20 µg/disc [mm] |
| --- | --- |
| CCOC(=O)C1CCC(c2ccc(OC)c(OC)c2)=NO1 (stereo not given) | 16.7 |
| COc1ccc(C2=NOC(C#N)CC2)cc1 (stereo not given) | 18.5 |
| COc1ccc(C2=NOC(Cc3ccc4c(c3)OCO4)CC2)cc1 (stereo not given) | 16.8 |
| Cc1ccc(C2=NOC(CCl)CC2)cc1 (stereo not given) | 20.8 |
| COc1ccc(C2=NOC(CO)CC2)cc1OC (stereo not given) | 16.5 |

system: Aspergillus flavus; assay: Antifungal activity against Aspergillus flavus after 48 hrs by cup diffusion method; type: functional; details: not given

| Compound | MIC [µg/mL] |
| --- | --- |
| COc1ccc(C2=NOC(C#N)CC2)cc1 (stereo not given) | 35 (≈ 162 µM) |
| COc1ccc(C2=NOC(Cc3ccc4c(c3)OCO4)CC2)cc1 (stereo not given) | 40 (≈ 123 µM) |
| COc1ccc(C2=NOC(CO)CC2)cc1OC (stereo not given) | 40 (≈ 159 µM) |

The remaining lines, values ahead:

| MIC [µg/mL] | Compound |
| --- | --- |
| 35 (≈ 119 µM) | CCOC(=O)C1CCC(c2ccc(OC)c(OC)c2)=NO1 (stereo not given) |
| 15 (≈ 67.1 µM) | Cc1ccc(C2=NOC(CCl)CC2)cc1 (stereo not given) |

system: Aspergillus niger; assay: Antifungal activity against Aspergillus niger after 48 hrs by cup diffusion method; type: functional; details: not given

| Compound | MIC [µg/mL] |
| --- | --- |
| COc1ccc(C2=NOC(C#N)CC2)cc1 (stereo not given) | 40 (≈ 185 µM) |
| COc1ccc(C2=NOC(Cc3ccc4c(c3)OCO4)CC2)cc1 (stereo not given) | 35 (≈ 108 µM) |
| COc1ccc(C2=NOC(CO)CC2)cc1OC (stereo not given) | 40 (≈ 159 µM) |

Further lines, results first:

| MIC [µg/mL] | Compound |
| --- | --- |
| 35 (≈ 119 µM) | CCOC(=O)C1CCC(c2ccc(OC)c(OC)c2)=NO1 (stereo not given) |
| 15 (≈ 67.1 µM) | Cc1ccc(C2=NOC(CCl)CC2)cc1 (stereo not given) |

system: Fusarium verticillioides; assay: Antifungal activity against Fusarium moniliforme after 48 hrs by cup diffusion method; type: functional; details: not given

| Compound | MIC [µg/mL] |
| --- | --- |
| COc1ccc(C2=NOC(C#N)CC2)cc1 (stereo not given) | 35 (≈ 162 µM) |
| COc1ccc(C2=NOC(Cc3ccc4c(c3)OCO4)CC2)cc1 (stereo not given) | 35 (≈ 108 µM) |
| COc1ccc(C2=NOC(CO)CC2)cc1OC (stereo not given) | 35 (≈ 139 µM) |

The next lines start with the values.

| MIC [µg/mL] | Compound |
| --- | --- |
| 30 (≈ 102 µM) | CCOC(=O)C1CCC(c2ccc(OC)c(OC)c2)=NO1 (stereo not given) |
| 10 (≈ 44.7 µM) | Cc1ccc(C2=NOC(CCl)CC2)cc1 (stereo not given) |

system: Fusarium oxysporum; assay: Antifungal activity against Fusarium oxysporum after 48 hrs by cup diffusion method; type: functional; details: not given

| Compound | MIC [µg/mL] |
| --- | --- |
| COc1ccc(C2=NOC(C#N)CC2)cc1 (stereo not given) | 30 (≈ 139 µM) |
| COc1ccc(C2=NOC(Cc3ccc4c(c3)OCO4)CC2)cc1 (stereo not given) | 35 (≈ 108 µM) |
| COc1ccc(C2=NOC(CO)CC2)cc1OC (stereo not given) | 30 (≈ 119 µM) |

Further lines, results first:

| MIC [µg/mL] | Compound |
| --- | --- |
| 35 (≈ 119 µM) | CCOC(=O)C1CCC(c2ccc(OC)c(OC)c2)=NO1 (stereo not given) |
| 15 (≈ 67.1 µM) | Cc1ccc(C2=NOC(CCl)CC2)cc1 (stereo not given) |

system: Klebsiella pneumoniae; assay: Antibacterial activity against Klebsiella pneumoniae […] at 20 ug after 24 hrs by cup diffusion method; type: functional; details: read-out: IZ
Outline: (§2)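 Agar cup diffusion. Plates of sterile medium in 9 cm dishes were seeded with 1 × 10⁵ cfu of bacteria, with the suspension adjusted to at least 1 × 10⁵ cfu/ml in nutrient broth. Compound in DMF was placed in 5 mm cups and pre-diffused for 1 h. Plates were incubated at 37 °C for 24 h and the inhibition zone measured in mm. DMF served as negative control.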

| Compound | zone of inhibition at 20 µg/disc [mm] |
| --- | --- |
| CCOC(=O)C1CCC(c2ccc(OC)c(OC)c2)=NO1 (stereo not given) | 20.7 |
| COc1ccc(C2=NOC(C#N)CC2)cc1 (stereo not given) | 6.66 |
| COc1ccc(C2=NOC(Cc3ccc4c(c3)OCO4)CC2)cc1 (stereo not given) | 19.7 |
| Cc1ccc(C2=NOC(CCl)CC2)cc1 (stereo not given) | 16.5 |
| COc1ccc(C2=NOC(CO)CC2)cc1OC (stereo not given) | 14.5 |

system: Escherichia coli; assay: Antibacterial activity against Escherichia coli MTCC 443 at 20 ug after 24 hrs by cup diffusion method; type: functional; details: MTCC 443, 24 h, read-out: IZ; outline: as §2

| Compound | zone of inhibition at 20 µg/disc [mm] |
| --- | --- |
| CCOC(=O)C1CCC(c2ccc(OC)c(OC)c2)=NO1 (stereo not given) | 14.7 |
| COc1ccc(C2=NOC(C#N)CC2)cc1 (stereo not given) | 10.2 |
| COc1ccc(C2=NOC(Cc3ccc4c(c3)OCO4)CC2)cc1 (stereo not given) | 21.8 |
| Cc1ccc(C2=NOC(CCl)CC2)cc1 (stereo not given) | 15.7 |
| COc1ccc(C2=NOC(CO)CC2)cc1OC (stereo not given) | 8.5 |

system: Pseudomonas aeruginosa; assay: Antibacterial activity against Pseudomonas aeruginosa MTCC 1688 at 20 ug after 24 hrs by cup diffusion method; type: functional; details: MTCC 1688, 24 h, read-out: IZ; outline: as §2

| Compound | zone of inhibition at 20 µg/disc [mm] |
| --- | --- |
| CCOC(=O)C1CCC(c2ccc(OC)c(OC)c2)=NO1 (stereo not given) | 25.7 |
| COc1ccc(C2=NOC(C#N)CC2)cc1 (stereo not given) | 12.2 |
| COc1ccc(C2=NOC(Cc3ccc4c(c3)OCO4)CC2)cc1 (stereo not given) | 31.8 |
| Cc1ccc(C2=NOC(CCl)CC2)cc1 (stereo not given) | 11.5 |
| COc1ccc(C2=NOC(CO)CC2)cc1OC (stereo not given) | 10.5 |

system: Staphylococcus aureus; assay: Antibacterial activity against Staphylococcus aureus MTCC 737 at 20 ug after 24 hrs by cup diffusion method; type: functional; details: MTCC 737, 24 h, read-out: IZ; outline: as §2

| Compound | zone of inhibition at 20 µg/disc [mm] |
| --- | --- |
| CCOC(=O)C1CCC(c2ccc(OC)c(OC)c2)=NO1 (stereo not given) | 16.5 |
| COc1ccc(C2=NOC(C#N)CC2)cc1 (stereo not given) | 9.5 |
| COc1ccc(C2=NOC(Cc3ccc4c(c3)OCO4)CC2)cc1 (stereo not given) | 21.7 |
| Cc1ccc(C2=NOC(CCl)CC2)cc1 (stereo not given) | 16.7 |
| COc1ccc(C2=NOC(CO)CC2)cc1OC (stereo not given) | 7.66 |

system: Escherichia coli; assay: Antibacterial activity against Escherichia coli MTCC 443 after 24 hrs by cup diffusion method; type: functional; details: MTCC 443, 24 h

| Compound | MIC [µg/mL] |
| --- | --- |
| COc1ccc(C2=NOC(C#N)CC2)cc1 (stereo not given) | 25 (≈ 116 µM) |
| COc1ccc(C2=NOC(Cc3ccc4c(c3)OCO4)CC2)cc1 (stereo not given) | 25 (≈ 76.8 µM) |
| COc1ccc(C2=NOC(CO)CC2)cc1OC (stereo not given) | 35 (≈ 139 µM) |

Second part, the compound after the results:

| MIC [µg/mL] | Compound |
| --- | --- |
| 30 (≈ 102 µM) | CCOC(=O)C1CCC(c2ccc(OC)c(OC)c2)=NO1 (stereo not given) |
| 20 (≈ 89.4 µM) | Cc1ccc(C2=NOC(CCl)CC2)cc1 (stereo not given) |

system: Klebsiella pneumoniae; assay: Antibacterial activity against Klebsiella pneumoniae […] after 24 hrs by cup diffusion method; type: functional; details: not given

| Compound | MIC [µg/mL] |
| --- | --- |
| COc1ccc(C2=NOC(C#N)CC2)cc1 (stereo not given) | 15 (≈ 69.4 µM) |
| COc1ccc(C2=NOC(Cc3ccc4c(c3)OCO4)CC2)cc1 (stereo not given) | 15 (≈ 46.1 µM) |
| COc1ccc(C2=NOC(CO)CC2)cc1OC (stereo not given) | 25 (≈ 99.5 µM) |

The next lines start with the values.

| MIC [µg/mL] | Compound |
| --- | --- |
| 20 (≈ 68.2 µM) | CCOC(=O)C1CCC(c2ccc(OC)c(OC)c2)=NO1 (stereo not given) |
| 15 (≈ 67.1 µM) | Cc1ccc(C2=NOC(CCl)CC2)cc1 (stereo not given) |

system: Pseudomonas aeruginosa; assay: Antibacterial activity against Pseudomonas aeruginosa MTCC 1688 after 24 hrs by cup diffusion method; type: functional; details: MTCC 1688, 24 h

| Compound | MIC [µg/mL] |
| --- | --- |
| COc1ccc(C2=NOC(C#N)CC2)cc1 (stereo not given) | 15 (≈ 69.4 µM) |
| COc1ccc(C2=NOC(Cc3ccc4c(c3)OCO4)CC2)cc1 (stereo not given) | 20 (≈ 61.5 µM) |
| COc1ccc(C2=NOC(CO)CC2)cc1OC (stereo not given) | 20 (≈ 79.6 µM) |

Other lines, results leading:

| MIC [µg/mL] | Compound |
| --- | --- |
| 15 (≈ 51.1 µM) | CCOC(=O)C1CCC(c2ccc(OC)c(OC)c2)=NO1 (stereo not given) |
| 15 (≈ 67.1 µM) | Cc1ccc(C2=NOC(CCl)CC2)cc1 (stereo not given) |

system: Staphylococcus aureus; assay: Antibacterial activity against Staphylococcus aureus MTCC 737 after 24 hrs by cup diffusion method; type: functional; details: MTCC 737, 24 h

| Compound | MIC [µg/mL] |
| --- | --- |
| COc1ccc(C2=NOC(C#N)CC2)cc1 (stereo not given) | 10 (≈ 46.2 µM) |
| COc1ccc(C2=NOC(Cc3ccc4c(c3)OCO4)CC2)cc1 (stereo not given) | 15 (≈ 46.1 µM) |
| COc1ccc(C2=NOC(CO)CC2)cc1OC (stereo not given) | 20 (≈ 79.6 µM) |

Results, then the compound that gave them:

| MIC [µg/mL] | Compound |
| --- | --- |
| 15 (≈ 51.1 µM) | CCOC(=O)C1CCC(c2ccc(OC)c(OC)c2)=NO1 (stereo not given) |
| 10 (≈ 44.7 µM) | Cc1ccc(C2=NOC(CCl)CC2)cc1 (stereo not given) |

system: Aspergillus flavus; assay: Antifungal activity against Aspergillus flavus at 20 ug after 48 hrs by cup diffusion method; type: functional; details: read-out: IZ; outline: as §1

| Compound | zone of inhibition at 20 µg/disc [mm] |
| --- | --- |
| CCOC(=O)C1CCC(c2ccc(OC)c(OC)c2)=NO1 (stereo not given) | 9.66 |
| COc1ccc(C2=NOC(C#N)CC2)cc1 (stereo not given) | 8.5 |
| COc1ccc(C2=NOC(Cc3ccc4c(c3)OCO4)CC2)cc1 (stereo not given) | 9.66 |
| Cc1ccc(C2=NOC(CCl)CC2)cc1 (stereo not given) | 14.5 |
| COc1ccc(C2=NOC(CO)CC2)cc1OC (stereo not given) | 8.5 |

system: Aspergillus niger; assay: Antifungal activity against Aspergillus niger at 20 ug after 48 hrs by cup diffusion method; type: functional; details: read-out: IZ; outline: as §1

| Compound | zone of inhibition at 20 µg/disc [mm] |
| --- | --- |
| CCOC(=O)C1CCC(c2ccc(OC)c(OC)c2)=NO1 (stereo not given) | 8 |
| COc1ccc(C2=NOC(C#N)CC2)cc1 (stereo not given) | 9.5 |
| COc1ccc(C2=NOC(Cc3ccc4c(c3)OCO4)CC2)cc1 (stereo not given) | 10.7 |
| Cc1ccc(C2=NOC(CCl)CC2)cc1 (stereo not given) | 13.8 |
| COc1ccc(C2=NOC(CO)CC2)cc1OC (stereo not given) | 7.83 |

Reference: ChEMBL document CHEMBL1152843, “Synthesis of new series of 5,6-dihydro-4H-1,2-oxazines via hetero Diels-Alder reaction and evaluation of antimicrobial activity” (2009)
